Assay results reported in ChEMBL document CHEMBL5154797 (Eur J Med Chem, 2022).
Activity calls are given as the source filed them. The rule behind the calls is not given here.

Legend:
[1] = Cytotoxicity against golden hamster BSR cells assessed as reduction in cell viability incubated for 24 hrs by microplate luminometer method; type: toxicity, cell-based, Mesocricetus auratus; settings: for CC50: bsr, 24 h; for CC50 at 24 h: BSR cells
Method in brief: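 BSR cells given serial dilutions from 200 μM, with medium in place of virus. After 24 h at 37 °C, viability was read by luminometer and CC50 calculated.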

[2] = tested on: Lyssavirus rabies; experiment: Antirabies activity against rabies CVS infected in golden hamster BSR cells preincubated for 1 hr followed by mixing of cells measured after 24 hrs by inverted fluorescence microscope analysis; type: functional, organism-based
[3] = Selectivity index, ratio of CC50 for cytotoxicity against golden hamster BSR cells to EC50 for antirabies activity against Rabies virus infected in golden hamster BSR cells; type: toxicity, cell-based; settings: read-out: Selectivity Index
[4] = tested on: Huh-7; experiment: Cytotoxicity against human HuH-7 cells assessed as reduction in cell viability incubated for 24 hrs by microplate reader assay; type: functional
[5] = tested on: SARS-CoV-2; experiment: Antiviral activity against S-protein based pseudotyped SARS-CoV-2 infected in Huh7 cells measured after 24 hrs by bright-Glo luciferase assay; type: functional, organism-based; settings: Severe acute respiratory syndrome coronavirus 2, Huh-7, 24 h
Method in brief: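 Serial dilutions from 200 μM were held with pseudotyped SARS-CoV-2 (1.3 × 10^4 TCID50) at 37 °C for 1 h, then mixed with Huh7 cells (2000 cells/well) and incubated 24 h. EC50 was calculated from bioluminescence intensity.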

[6] = Selectivity index, ratio of CC50 for cytotoxicity against human Huh7 cells to EC50 for antiviral activity against S-protein based pseudotyped SARS-CoV-2 infected in Huh7 cells; type: functional
[7] = Binding affinity to rabies recombinant GST-His-tagged G-glycoprotein protein (20 to 459 AA residues) expressed in Escherichia coli BL21 (DE3) cells assessed as Kd treated for 60 secs followed dissociation time of 120 secs by SPR analysis; design: species or system Lyssavirus rabies
Method in brief: (§1)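 Biacore SPR with PBS-P as sample and running buffer. Target protein was amine-coupled to a CM5 chip in sodium acetate pH 4.0. Compound dilution series flowed at 30 μL/min, with 60 s contact and 120 s dissociation. Reference flow cell and blank cycle responses were subtracted.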

[8] = Acute toxicity in Kunming mouse assessed as lethal dose administered orally measured after 7 days; settings: in vivo, 800 mg/kg, route po, time 7 day
Method in brief: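 Female Kunming mice (20.0 ± 1.0 g), 6 per group, randomly assigned. Single oral dose of 0, 200, 400, 600 or 800 mg•kg−1, with ddH2O as control. Body weight, behaviour and survival monitored for 7 days.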

[9] = tested on: Lyssavirus rabies; experiment: Antirabies activity against rabies CVS infected in golden hamster BSR cells assessed as inhibition of viral growth at 25 uM treated 1 hr post infection measured after 23 hrs by measuring luciferase signal; type: functional, organism-based; settings: time 24.0 hrs
[10] = molecular target: Spike glycoprotein (Severe acute respiratory syndrome coronavirus 2, UniProt P0DTC2); experiment: Binding affinity to SARS-CoV-2 spike protein assessed as Kd by SPR analysis
[11] = molecular target: Spike glycoprotein (Severe acute respiratory syndrome coronavirus 2) (UniProt P0DTC2); experiment: Binding affinity to SARS-CoV-2 spike protein at 0.16 to 5 uM by SPR analysis; settings: dose 0.16-5 µM, DDE = dose-dependent effect; method in brief: as §1

Row | Compound | CC50 [1] [µM] | EC50 [2] [µM] | selectivity ratio [3] | CC50 [4] [µM] | EC50 [5] [µM] | Selectivity Index [6] | CC50 at 24 h [1] [µM] | Kd [7] [µM] | LD50 at 168 h [8] [mg/kg] | Activity [9] | Kd [10] [µM] | Activity [11]
1 | COc1ccc(Nc2cc3nc4ccccc4n(-c4ccc(Cl)cc4)c-3c/c2=N\C(C)C)cn1 | 35.4 | 2.29 | 15.5 | > 267 | 153 | >1.7 | – | – | – | – | – | –
2 | COc1ccc(Nc2cc3nc4ccccc4n(-c4ccc(Cl)cc4)c-3cc2=N)cc1 | – | 106 | 1 | > 267 | 154 | >1.7 | – | – | – | – | – | –
3 | CC(C)/N=c1\cc2n(-c3ccccc3)c3ccccc3nc-2cc1NCc1ccccc1 | 107 | 1.4 | 76.4 | < 10 | < 10 | – | – | – | – | – | – | –
4 | COc1ccc(-n2c3c/c(=N\C(C)C)c(Nc4ccccc4)cc-3nc3ccccc32)cn1 | – | 12.3 | 26.3 | < 10 | < 10 | – | 323 | – | – | – | – | –
5 | COc1ccc(-n2c3c/c(=N\C(C)C)c(Nc4ccc(Cl)cc4)cc-3nc3ccccc32)cn1 | 107 | 5.03 | 21.3 | 51.3 | < 10 | >5.1 | – | – | – | – | – | –
6 | CCC/N=c1\cc2n(-c3ccccc3)c3ccccc3nc-2cc1Nc1ccccc1 | 14.4 | 0.76 | 19 | 35.6 | < 10 | >3.5 | – | – | – | – | – | –
7 | CC(C)/N=c1\cc2n(-c3ccc(Cl)cc3)c3ccccc3nc-2cc1Nc1ccc(Cl)cc1 [CLOFAZIMINE] | – | 2.28 | – | 44.7 | 10 | – | 323 | 0.28 | – | – | – | –
8 | COc1ccc(-n2c3c/c(=N\C4CCC(OC)CC4)c(Nc4ccc(F)cc4)cc-3nc3ccccc32)cn1 (stereo not drawn) | 84.4 | 2.55 | 33.1 | 51.3 | < 10 | >5.1 | – | – | – | – | – | –
9 | COc1ccc(Nc2cc3nc4ccccc4n(-c4ccccc4)c-3c/c2=N\C(C)C)cn1 | 107 | 5.03 | 21.2 | 22.7 | 13.5 | 1.7 | – | – | – | – | – | –
10 | COc1ccc(Nc2cc3nc4ccccc4n(-c4ccc(Cl)cc4)c-3c/c2=N\C(C)C)c(OC)c1 | 120 | 6.86 | 17.6 | 13.5 | < 10 | >1.3 | – | – | – | – | – | –
11 | CC(C)/N=c1\cc2n(-c3ccc(Cl)cc3)c3ccccc3nc-2cc1Nc1ccccc1 | 185 | 8.44 | 21.9 | 154 | 40.9 | 3.8 | – | – | – | – | – | –
12 | CC(C)/N=c1\cc2n(-c3ccc(F)cc3)c3ccccc3nc-2cc1Nc1ccc(F)cc1 | – | 2.29 | 134 | 267 | 81.1 | 3.3 | 314 | – | – | – | – | –
13 | CC(C)/N=c1\cc2n(-c3ccc(Cl)cc3)c3ccccc3nc-2cc1Nc1ccc(F)cc1 | – | 4.56 | 61.7 | 40.6 | 14.5 | 2.8 | 281 | – | – | – | – | –
14 | COc1ccc(-n2c3c/c(=N\C(C)C)c(Nc4ccc(F)cc4)cc-3nc3ccccc32)cn1 | – | 1.41 | 229 | 88.9 | < 10 | >8.9 | 323 | – | 800 | Active | – | –
15 | COc1ccc(Nc2cc3nc4ccccc4n(-c4ccc(Cl)cc4)c-3cc2=N)c(OC)c1 | – | 35.4 | 1 | 16.6 | 16.1 | 1 | – | – | – | – | – | –
16 | N=c1cc2n(-c3ccccc3)c3ccccc3nc-2cc1NCc1ccccc1 | – | 35.4 | 1 | – | – | – | 35.4 | – | – | – | – | –
17 | CC(C)/N=c1\cc2n(-c3ccc(Cl)cc3)c3ccccc3nc-2cc1Nc1ccc(OC(F)(F)F)cc1 | – | 1.77 | 182 | 38.4 | 9.98 | 3.8 | – | – | – | – | – | –

Row | Compound | CC50 [1] [µM] | EC50 [2] [µM] | selectivity ratio [3] | CC50 [4] [µM] | EC50 [5] [µM] | Selectivity Index [6] | CC50 at 24 h [1] [µM] | Kd [7] [µM] | LD50 at 168 h [8] [mg/kg] | Activity [9] | Kd [10] [µM] | Activity [11]
18 | COc1ccc(-n2c3c/c(=N\C4CC4)c(Nc4ccc(F)cc4)cc-3nc3ccccc32)cn1 | 107 | 13.2 | 8.1 | 88.9 | 33.1 | 2.7 | – | – | – | – | – | –
19 | CCC/N=c1\cc2n(-c3ccc(OC)nc3)c3ccccc3nc-2cc1Nc1ccc(F)cc1 | 107 | 1.4 | 76.4 | < 10 | < 10 | – | – | – | – | – | – | –
20 | CC(C)/N=c1\cc2n(-c3ccccc3)c3ccccc3nc-2cc1NCc1ccc(F)cc1 | 17.3 | 1.9 | 9.1 | 29.6 | < 10 | >2.9 | – | – | – | – | – | –
21 | COc1ccc(-n2c3c/c(=N\C(C)C)c(Nc4cccc(F)c4)cc-3nc3ccccc32)cn1 | – | 1.45 | 223 | 88.9 | 14.6 | 6.1 | – | 0.73 | 800 | Active | 2.52 | Dde
22 | Fc1ccc(Nc2cc3nc4ccccc4n(-c4ccc(Cl)cc4)c-3c/c2=N\C2CC2)cc1 | – | 6.86 | 47.1 | 16.7 | 13.5 | 1.2 | – | – | – | – | – | –
23 | CC(C)/N=c1\cc2n(-c3ccccc3)c3ccccc3nc-2cc1Nc1ccc(Cl)cc1 | 42.6 | 1.9 | 22.4 | 16.1 | < 10 | >1.6 | – | – | – | – | – | –
24 | COc1ccc(Nc2cc3nc4ccccc4n(-c4ccc(Cl)cc4)c-3c/c2=N\C(C)C)cc1 | 130 | 6.86 | 19 | 88.9 | 16.6 | 5.4 | – | – | – | – | – | –
25 | N=c1cc2n(-c3ccc(Cl)cc3)c3ccccc3nc-2cc1Nc1ccc(Cl)cc1 | 35.4 | 20.6 | 1.7 | – | – | – | – | – | – | – | – | –
26 | CC(C)/N=c1\cc2n(-c3ccc(F)cc3)c3ccccc3nc-2cc1Nc1ccc(Cl)cc1 | – | 4.02 | 55.6 | 17 | 29.6 | 0.6 | 223 | – | – | – | – | –
27 | N=c1cc2n(-c3ccc(Cl)cc3)c3ccccc3nc-2cc1Nc1ccccc1 | 35.4 | 20.6 | 1.7 | < 10 | < 10 | – | – | – | – | – | – | –
28 | CC(C)/N=c1\cc2n(-c3ccccc3)c3ccccc3nc-2cc1Nc1ccccc1 | – | 10.7 | 30.1 | 177 | 17.2 | 10.2 | 323 | – | – | – | – | –
29 | COc1ccc(Nc2cc3nc4ccccc4n(-c4ccc(OC)nc4)c-3c/c2=N\C(C)C)cc1 | – | 13.2 | 24.5 | 17.1 | < 10 | >1.7 | 323 | – | – | – | – | –
30 | Clc1ccc(Nc2cc3nc4ccccc4n(-c4ccc(Cl)cc4)c-3c/c2=N\C2CC2)cc1 | – | 22.7 | 14.2 | > 267 | 141 | >1.9 | – | – | – | – | – | –
31 | CC(C)/N=c1\cc2n(-c3ccc(Cl)cc3)c3ccccc3nc-2cc1NCc1ccc(Cl)cc1 | 93.1 | 0.76 | 123 | 16.1 | 12.4 | 1.3 | – | – | – | – | – | –
32 | CCC/N=c1\cc2n(-c3ccc(Cl)cc3)c3ccccc3nc-2cc1Nc1ccc(Cl)cc1 | – | 24.9 | 13 | 107 | 39.3 | 2.7 | 323 | – | – | – | – | –
33 | CCC/N=c1\cc2n(-c3ccc(Cl)cc3)c3ccccc3nc-2cc1Nc1ccc(F)cc1 | 54.5 | 1.67 | 32.6 | 14.9 | 10.3 | 1.5 | – | – | – | – | – | –
